From publication PMC6923798 (Bioorganic chemistry, 2018) come the findings set out here.

Read-outs that look alike come from different tables or passages of the source.

One assay concerns Jurkat. Put plainly: MTT anti-proliferative assay. In kind it is cell-based, human. Conditions: read-out: IC50 ± SD, Jurkat. On the technique in general: Tetrazolium dyes change colour on reduction, which living cells bring about.
The test system of another assay is K-562. Put plainly: MTT anti-proliferative assay. The class given is cell-based, human. To be noted: read-out: IC50 ± SD, K-562.
A further assay concerns SR cell line. In words: NCI in vitro one dose anticancer assay. In kind it is cell-based. Conditions: Homo sapiens, 48 h, read-out: % growth inhibition. Summed up: (§1)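 NCI protocol. Test compound added once at 10−5 M to ~60 human tumour lines from nine subpanels. Incubated 48 h at 37 °C, 5% CO2, 95% air, 100% relative humidity. Endpoint by sulforhodamine B protein staining with spectrophotometric absorbance. Growth of treated cells reported as percent of untreated cells.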

The target in another assay is c-Src (Homo sapiens, UniProt P12931). Put plainly: Src kinase assay. In kind it is biochemical.
Another assay relates to KG-1a. In words: MTT anti-proliferative assay. The class given is cell-based, human. Conditions: read-out: IC50 ± SD, KG-1a.
The next assay deals with RPMI-8226 cell line. Put plainly: NCI in vitro one dose anticancer assay. In kind it is cell-based. Conditions: Homo sapiens, RPMI-8226, 48 h, read-out: % growth inhibition. Summed up:
as §1

Another assay concerns the target EGFR (Homo sapiens, UniProt P00533). In words: EGFR kinase assay. In kind it is biochemical.
The subject of another assay is IL-6. In words: IL-6 ELISA in K-562 cells. The class given is cell-based, human. Conditions: Homo sapiens, K562, 24 h, read-out: IL-6 protein levels (% of control). The method, boiled down:
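K-562 cells exposed 24 h to vehicle (DMSO), test compound at 10 μM or dexamethasone (positive control). IL-6 secreted into cell-free supernatant quantified by human IL-6 ELISA kit. Expressed as % of vehicle control, mean ± SD of three independent experiments, each in triplicate. Time course: in 12-well plates, medium changed when compound (10 μM) added, and media sampled at 0, 1, 4, 8, 12, 24, 48 h.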

The next assay relates to MOLT-4 cell line. Put plainly: NCI in vitro one dose anticancer assay. The class given is cell-based. Conditions: Homo sapiens, MOLT-4, 48 h, read-out: % growth inhibition. Summed up: as §1
The next assay concerns STAT3. Put plainly: STAT3 activation assay. The class given is cell-based, human. Conditions: K-562 cells, 10 μM, 24 h, nuclear extracts. The method, boiled down: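 K562 cells seeded overnight in 10 cm plates, then given vehicle, test compound (10 μM) or WP1066 (positive control) for 24 h. Nuclear fractions extracted by kit. STAT3 activation measured in nuclear extracts by TransAM STAT3 ELISA per manufacturer. Mean ± SD of three independent experiments, each in triplicate.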

The test system of assay [1] is full NCI panel of 60 cell lines. Put plainly: NCI in vitro one dose anticancer assay. Conditions: 48 h; for inhibition at 10 µM: Homo sapiens, 60 cell, read-out: Mean growth inhibition %. The class given is cell-based, human. Summed up:
as §1

A further assay deals with K-562 cell line. Put plainly: NCI in vitro one dose anticancer assay. In kind it is cell-based. To be noted: Homo sapiens, K562, 48 h, read-out: % growth inhibition. The method, boiled down: as §1

c-Src, sequence (P12931 whole entry): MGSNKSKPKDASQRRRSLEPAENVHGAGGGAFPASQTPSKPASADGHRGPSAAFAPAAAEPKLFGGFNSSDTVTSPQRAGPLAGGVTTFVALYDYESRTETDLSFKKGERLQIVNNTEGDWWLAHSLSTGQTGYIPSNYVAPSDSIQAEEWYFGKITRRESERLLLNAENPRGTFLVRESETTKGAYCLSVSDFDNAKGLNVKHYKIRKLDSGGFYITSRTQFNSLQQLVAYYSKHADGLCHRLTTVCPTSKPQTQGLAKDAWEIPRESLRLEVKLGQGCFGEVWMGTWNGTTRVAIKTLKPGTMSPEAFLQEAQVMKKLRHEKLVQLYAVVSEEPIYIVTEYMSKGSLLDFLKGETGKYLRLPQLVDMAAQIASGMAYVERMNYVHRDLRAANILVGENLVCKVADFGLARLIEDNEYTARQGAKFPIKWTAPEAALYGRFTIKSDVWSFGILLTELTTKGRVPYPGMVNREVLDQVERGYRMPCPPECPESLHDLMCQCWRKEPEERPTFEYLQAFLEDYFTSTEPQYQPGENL
EGFR, sequence (P00533 25-1210): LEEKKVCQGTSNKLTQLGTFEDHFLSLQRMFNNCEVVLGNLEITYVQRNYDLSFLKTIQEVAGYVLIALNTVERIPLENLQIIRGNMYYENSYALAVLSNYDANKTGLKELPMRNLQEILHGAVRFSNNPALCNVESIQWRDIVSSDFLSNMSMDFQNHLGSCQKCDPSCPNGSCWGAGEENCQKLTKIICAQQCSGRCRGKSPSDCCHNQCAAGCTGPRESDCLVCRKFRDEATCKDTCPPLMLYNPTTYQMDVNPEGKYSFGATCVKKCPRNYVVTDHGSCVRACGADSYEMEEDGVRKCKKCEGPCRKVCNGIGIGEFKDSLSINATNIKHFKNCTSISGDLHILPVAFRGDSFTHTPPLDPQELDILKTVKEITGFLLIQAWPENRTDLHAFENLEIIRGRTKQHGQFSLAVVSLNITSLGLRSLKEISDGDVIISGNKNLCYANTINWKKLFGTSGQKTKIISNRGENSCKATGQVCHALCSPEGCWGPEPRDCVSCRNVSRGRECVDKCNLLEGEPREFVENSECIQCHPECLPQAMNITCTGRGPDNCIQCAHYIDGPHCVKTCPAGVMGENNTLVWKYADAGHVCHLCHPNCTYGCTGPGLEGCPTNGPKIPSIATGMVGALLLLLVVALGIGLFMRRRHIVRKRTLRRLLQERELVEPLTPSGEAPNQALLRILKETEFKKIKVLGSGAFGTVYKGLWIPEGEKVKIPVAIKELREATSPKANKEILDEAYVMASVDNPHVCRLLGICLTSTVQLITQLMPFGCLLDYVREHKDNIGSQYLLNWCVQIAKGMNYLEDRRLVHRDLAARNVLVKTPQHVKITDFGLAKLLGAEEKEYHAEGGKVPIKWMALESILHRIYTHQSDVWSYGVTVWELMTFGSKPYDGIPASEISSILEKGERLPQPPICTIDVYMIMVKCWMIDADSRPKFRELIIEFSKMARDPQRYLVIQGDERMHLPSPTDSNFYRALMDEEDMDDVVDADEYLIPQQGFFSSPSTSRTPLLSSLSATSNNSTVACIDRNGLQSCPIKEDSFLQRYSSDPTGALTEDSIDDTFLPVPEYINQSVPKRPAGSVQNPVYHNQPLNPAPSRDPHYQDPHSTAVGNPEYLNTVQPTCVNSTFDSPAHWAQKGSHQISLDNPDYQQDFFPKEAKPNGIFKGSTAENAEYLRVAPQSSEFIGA

With `O=C(CSc1nnc(-c2ccc(Cl)cc2)o1)Nc1ccc(C(=O)C=Cc2ccccc2)cc1` [Compound 8e, 2-((5-(4-Chlorophenyl)-1,3,4-oxadiazol-2-yl)thio)-N-(4-cinnamoylphenyl)acetamide], the half-maximal inhibitory concentration (IC50) was greater than 100 µM in the assay with Jurkat (Homo sapiens, Jurkat, 24 h); 93.3 ± 5.21 µM in the assay on K-562 (Homo sapiens, K562, 24 h); 74.4 ± 3.6 µM against c-Src; greater than 100 µM with KG-1a (Homo sapiens, KG-1a, 24 h); 59.4 ± 5.63 µM at EGFR. Further, the inhibition at 10 µM with SR cell line lay in the range of 32.9 to 160%; in the assay with RPMI-8226 cell line, 31.3 to 144%. Also, the activity at 10 µM in the assay on IL-6 lay within 82 to 98%.

In the case of `COc1ccc(-c2nnc(SCC(=O)Nc3ccc(C(=O)C=Cc4ccc(Cl)cc4)cc3)o2)cc1OC` [Compound 8p, N-(4-(3-(4-chlorophenyl)acryloyl)phenyl)-2-((5-(3,4-dimethoxyphenyl)-1,3,4-oxadiazol-2-yl)thio)acetamide], the IC50 in the assay with Jurkat (Homo sapiens, Jurkat, 24 h) amounted to 17.2 ± 0.79 µM; in the assay on K-562 (Homo sapiens, K562, 24 h), 16.1 ± 1.08 µM; at c-Src it was 13.7 ± 0.89 µM; in the assay with KG-1a (Homo sapiens, KG-1a, 24 h), 22.5 ± 1.07 µM; at EGFR it was 13.3 ± 0.65 µM. In addition, the inhibition at 10 µM was 31.9 to 108% in the assay with MOLT-4 cell line, 32.9 to 160% in the assay on SR cell line, 28.2% in assay [1] and 31.3 to 144% in the assay with RPMI-8226 cell line. In addition, the “inhibition of STAT3 activation” value in the assay with STAT3 is “moderate activities”. Moreover, in the assay on IL-6, the activity at 10 µM lay in the range of 30 to 75%.

`O=C(CSc1nnc(-c2ccccc2)o1)Nc1ccc(C(=O)C=Cc2ccccc2)cc1` [Compound 8a, N-(4-(3-Phenyl)acryloyl)phenyl-2-((5-phenyl-1,3,4-oxadiazol-2-yl)thio)-acetamide]: the IC50 in the assay on Jurkat (MTT, 24 h treatment) was 8.47 ± 1.03 µM; in the assay on K-562 (MTT, 24 h treatment), 7.21 ± 0.35 µM; at c-Src (read-out: Src (IC50 μM), PGT substrate, ATP 50 μM) it was 4.5 ± 1.2 µM; in the assay with KG-1a (MTT, 24 h treatment) it was 8.85 ± 0.22 µM; at EGFR (read-out: EGFR (IC50 μM), PGT substrate, ATP 50 μM), 1.23 ± 0.25 µM. Also, the “inhibition of STAT3 activation” value in the assay with STAT3 is on record as “most effective”. For the same molecule, the “Mean growth inhibition %” value in [1] (10 μM, SRB, mean over NCI 60 cell line panel) was found to be 37.77%.

`COc1ccc(-c2nnc(SCC(=O)Nc3ccc(C(=O)C=Cc4cc(OC)c(OC)c(OC)c4)cc3)o2)cc1OC` [Compound 8s, 2-((5-(3,4-Dimethoxyphenyl)-1,3,4-oxadiazol-2-yl)thio)-N-(4-(3-(3,4,5-trimethoxyphenyl)acryloyl)phenyl)acetamide]: the half-inhibitory concentration (IC50) came out at 25.1 ± 0.45 µM in the assay with Jurkat (Homo sapiens, Jurkat, 24 h); 15.1 ± 0.25 µM in the assay on K-562 (Homo sapiens, K562, 24 h); 15.3 ± 1.25 µM on c-Src; 32.1 ± 0.64 µM in the assay on KG-1a (Homo sapiens, KG-1a, 24 h); 12.3 ± 0.8 µM at EGFR. The values for the inhibition at 10 µM in the assay on SR cell line, with RPMI-8226 cell line and in the assay on K-562 cell line were 32.9 to 160%, 31.3 to 144% and 35.8 to 152%, respectively. Moreover, in the assay with STAT3, the “inhibition of STAT3 activation” value is on record as “moderate activities”. Also, the activity at 10 µM in the assay on IL-6 lay in the range of 30 to 75%.

Consider `COc1cc(C=CC(=O)c2ccc(NC(=O)CSc3nnc(-c4cc(OC)c(OC)c(OC)c4)o3)cc2)cc(OC)c1OC` [Compound 8x, 2-((5-(3,4,5-Trimethoxyphenyl)-1,3,4-oxadiazol-2-yl)thio)-N-(4-(3-(3,4,5-trimethoxyphenyl)acryloyl)phenyl)acetamide], for which the IC50 with Jurkat (Homo sapiens, Jurkat, 24 h) turned out to be 69.17 ± 0.15 µM; in the assay on K-562 (Homo sapiens, K562, 24 h) it was 62.1 ± 3.07 µM; at c-Src, 35.1 ± 3.26 µM; in the assay with KG-1a (Homo sapiens, KG-1a, 24 h), 71.5 ± 1.18 µM; against EGFR, 20.5 ± 1.35 µM. For the same molecule, the inhibition at 10 µM with SR cell line is 32.9 to 160%; in the assay on RPMI-8226 cell line, 31.3 to 144%. Further, the “inhibition of STAT3 activation” value in the assay with STAT3 was “moderate activities”. For the same molecule, the activity at 10 µM in the assay with IL-6 was in the range of 30 to 75%.

For the molecule `COc1ccc(-c2nnc(SCC(=O)Nc3ccc(C(=O)C=Cc4cc(OC)c(OC)c(OC)c4)cc3)o2)cc1` [Compound 8n, 2-(5-(4-Methoxyphenyl)-1,3,4-oxadiazol-2-ylthio)-N-(4-(3-(3,4,5-tri-methoxyphenyl)acryloyl)phenyl)acetamide], the concentration for half-maximal inhibition (IC50) with Jurkat (Homo sapiens, Jurkat, 24 h) was 13.15 ± 0.08 µM; in the assay on K-562 (Homo sapiens, K562, 24 h), 10.2 ± 0.94 µM; against c-Src, 6.24 ± 0.86 µM; with KG-1a (Homo sapiens, KG-1a, 24 h) it was 16 ± 0.96 µM; against EGFR it was 2.35 ± 0.95 µM. Besides, the figures for the inhibition at 10 µM (with SR cell line; in assay [1]; with K-562 cell line) were 32.9 to 160%, 27.3% and 35.8 to 152%, respectively. In addition, the “inhibition of STAT3 activation” value with STAT3 is “most effective”. In the assay with IL-6, the activity at 10 µM fell in the range of 20 to 23%.

In general, IC50 refers to the concentration needed to halve the response being measured. The term inhibition denotes the relative decrease from the control value, in per cent.
